From ChEMBL document CHEMBL1145047, “Design, synthesis, and evaluation of substituted phenylpropanoic acid derivatives as human peroxisome proliferator activated receptor activators. Discovery of potent and human peroxisome proliferator activated receptor alpha subtype-selective activators” (J Med Chem, 2003)
Values belong to the molecule of their own block, whether it stands above or below them. Calls of active or inactive are those of the source. No cut-off for these calls is given here.

How the values were obtained:
[1] = target: T1, Peroxisome proliferator-activated receptor gamma (Homo sapiens) (UniProt P37231); assay: In vitro effective concentration for agonist activity on human Peroxisome proliferator activated receptor gamma-Gal4 chimeric receptor in transfected CHO-K1 cells at 10 uM; assay type: functional, cell-based
T1 sequence (whole entry): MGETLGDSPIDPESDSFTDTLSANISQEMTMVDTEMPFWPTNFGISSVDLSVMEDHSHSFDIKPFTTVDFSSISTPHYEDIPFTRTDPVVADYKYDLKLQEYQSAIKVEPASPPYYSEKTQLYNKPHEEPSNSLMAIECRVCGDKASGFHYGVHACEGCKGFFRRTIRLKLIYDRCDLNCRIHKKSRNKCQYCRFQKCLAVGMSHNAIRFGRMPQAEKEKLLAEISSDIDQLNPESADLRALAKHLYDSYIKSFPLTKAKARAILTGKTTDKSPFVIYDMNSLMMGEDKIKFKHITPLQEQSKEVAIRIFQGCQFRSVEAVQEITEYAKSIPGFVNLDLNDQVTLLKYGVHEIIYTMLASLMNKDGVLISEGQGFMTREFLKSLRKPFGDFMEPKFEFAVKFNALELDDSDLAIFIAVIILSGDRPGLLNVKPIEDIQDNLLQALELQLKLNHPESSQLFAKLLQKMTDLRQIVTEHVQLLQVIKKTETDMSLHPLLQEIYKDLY

[2] = target: T2, Peroxisome proliferator-activated receptor alpha (Homo sapiens, UniProt Q07869); assay type: functional, cell-based
T2 sequence (Q07869 whole entry): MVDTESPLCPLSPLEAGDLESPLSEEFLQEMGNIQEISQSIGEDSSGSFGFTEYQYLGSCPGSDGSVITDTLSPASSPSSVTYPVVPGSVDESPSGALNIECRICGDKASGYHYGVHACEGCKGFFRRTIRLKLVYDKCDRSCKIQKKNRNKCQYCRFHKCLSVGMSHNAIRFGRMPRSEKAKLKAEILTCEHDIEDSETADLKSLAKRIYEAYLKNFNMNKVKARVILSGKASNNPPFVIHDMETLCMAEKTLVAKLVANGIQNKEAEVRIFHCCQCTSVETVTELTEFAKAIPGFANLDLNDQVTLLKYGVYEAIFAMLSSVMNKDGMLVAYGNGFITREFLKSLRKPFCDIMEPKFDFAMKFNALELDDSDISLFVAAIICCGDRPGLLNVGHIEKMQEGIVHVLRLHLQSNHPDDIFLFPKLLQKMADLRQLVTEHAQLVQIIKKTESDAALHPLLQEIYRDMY

[3] = target: T3, Peroxisome proliferator-activated receptor delta (Homo sapiens) (UniProt Q03181); assay: In vitro effective concentration for agonist activity on human Peroxisome proliferator activated receptor delta-GAL4 chimeric receptor in transfected CHO-K1 cells at 10 uM; inactive; assay type: functional, cell-based
T3 sequence (whole entry): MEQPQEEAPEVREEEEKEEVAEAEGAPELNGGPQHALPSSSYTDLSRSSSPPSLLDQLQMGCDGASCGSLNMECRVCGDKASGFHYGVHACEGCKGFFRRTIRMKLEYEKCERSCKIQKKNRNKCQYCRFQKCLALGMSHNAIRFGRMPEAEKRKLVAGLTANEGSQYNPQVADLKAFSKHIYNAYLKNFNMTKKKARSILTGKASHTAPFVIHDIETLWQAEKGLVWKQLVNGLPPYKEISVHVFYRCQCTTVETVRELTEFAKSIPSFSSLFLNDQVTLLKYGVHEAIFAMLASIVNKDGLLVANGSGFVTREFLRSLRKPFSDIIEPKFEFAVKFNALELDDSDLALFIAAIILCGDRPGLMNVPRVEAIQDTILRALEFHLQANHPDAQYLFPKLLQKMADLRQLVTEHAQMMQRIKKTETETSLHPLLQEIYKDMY

[4] = target: T4, Peroxisome proliferator-activated receptor gamma (Homo sapiens, UniProt P37231)
T4 sequence (P37231 whole entry): T1 sequence (whole entry)

[5] = target: T5, Peroxisome proliferator-activated receptor delta (Homo sapiens, UniProt Q03181); assay: (§1) Agonist activity on Gal4 chimeric human Peroxisome proliferator activated receptor delta expressed in CHO-K1 cells; assay type: functional, cell-based
T5 sequence (Q03181 whole entry): T3 sequence (whole entry)

[6] = target: T3, Peroxisome proliferator-activated receptor delta (Homo sapiens); assay: In vitro effective concentration for agonist activity on human Peroxisome proliferator activated receptor delta-GAL4 chimeric receptor in transfected CHO-K1 cells at 10 uM; inactive
[7] = target: T3, Peroxisome proliferator-activated receptor delta (Homo sapiens); assay: as §1; assay type: functional, cell-based
Outline: (§2)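 GAL4–human PPAR LBD chimera, reporter assay in CHO-K1 cells. Cells seeded at 5 × 10⁴/well in Ham's F12 with 10% FCS for 24 h at 37 °C. Cotransfected for 2 h (lipofectamine) per well with 40 ng GAL4/PPAR LBD, 400 ng pFR-Luc and 5 ng pRL-TK. Compounds applied for 20 h at 37 °C, then luciferase read from cell lysates. EC50 is 50% of maximal reporter activity, from curve fit, n = 3.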

[8] = target: T6, Peroxisome proliferator-activated receptor alpha (Homo sapiens) (UniProt Q07869); assay: Agonist activity on Gal4 chimeric human Peroxisome proliferator activated receptor alpha expressed in CHO-K1 cells; assay type: functional, cell-based; outline: as §2
T6 sequence (whole entry): T2 sequence (Q07869 whole entry)

[9] = target: T3, Peroxisome proliferator-activated receptor delta (Homo sapiens); assay: In vitro In vitro effective concentration for agonist activity on human Peroxisome proliferator activated receptor delta-GAL4 chimeric receptor in transfected CHO-K1 cells at 10 uM; inactive; assay type: functional, cell-based
Rattus norvegicus [10] = assay: In vivo percent reduction on TG of the rat at 30 mg/kg after 5 days; assay type: functional
Outline: (§3)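 Male Sprague-Dawley rats, 11 weeks old, fed standard chow and water ad libitum. Drug or vehicle suspended in 0.5% w/v arabic gum and given orally once daily at 0.3, 3 or 30 mg/kg; duration is 4 days in the methods and 5 days in the table. Plasma taken in the fed state. TG, FFA and total cholesterol measured enzymatically. HDL obtained by precipitation; LDL+VLDL = total minus HDL cholesterol. Values are mean percent reduction, N = 5 or 6.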

Rattus norvegicus [11] = assay: In vivo percent reduction on total cholesterol of the normal rat at 3 mg/kg; assay type: functional; outline: as §3
Rattus norvegicus [12] = assay: In vivo percent reduction on FFA of the normal rat at 0.3 mg/kg; assay type: functional; outline: as §3
Rattus norvegicus [13] = assay: In vivo percent reduction on FFA of the rat at 3 mg/kg after 5 days; assay type: functional; outline: as §3
Rattus norvegicus [14] = assay: In vivo percent reduction on total cholesterol of the rat at 3 mg/kg after 5 days; assay type: functional; outline: as §3
Rattus norvegicus [15] = assay: In vivo percent reduction on total cholesterol of the rat at 0.3 mg/kg after 5 days; assay type: functional; outline: as §3
Rattus norvegicus [16] = assay: In vivo percent reduction on LDL+VLDL of the rat at 30 mg/kg after 5 days; assay type: functional; outline: as §3
Rattus norvegicus [17] = assay: In vivo percent reduction on LDL+VLDL of the rat at 3 mg/kg after 5 days; assay type: functional; outline: as §3
Rattus norvegicus [18] = assay: In vivo percent reduction on FFA of the rat at 0.3 mg/kg after 5 days; assay type: functional; outline: as §3
Rattus norvegicus [19] = assay: In vivo percent reduction on TG of the normal rat at 3 mg/kg; assay type: functional; outline: as §3
Rattus norvegicus [20] = assay: In vivo percent reduction on FFA of the rat at 30 mg/kg after 5 days; assay type: functional; outline: as §3
Rattus norvegicus [21] = assay: In vivo percent reduction on LDL+VLDL of the normal rat at 30 mg/kg; assay type: functional; outline: as §3
Rattus norvegicus [22] = assay: In vivo percent reduction on total cholesterol of the rat at 30 mg/kg after 5 days; assay type: functional; outline: as §3
Rattus norvegicus [23] = assay: In vivo percent reduction on total cholesterol of the normal rat at 30 mg/kg; assay type: functional; outline: as §3
Rattus norvegicus [24] = assay: In vivo percent reduction on FFA of the normal rat at 30 mg/kg; assay type: functional; outline: as §3
Rattus norvegicus [25] = assay: In vivo percent reduction on total cholesterol of the normal rat at 0.3 mg/kg; assay type: functional; outline: as §3
Rattus norvegicus [26] = assay: In vivo percent reduction on TG of the normal rat at 30 mg/kg; assay type: functional; outline: as §3
Rattus norvegicus [27] = assay: In vivo percent reduction on LDL+VLDL of the normal rat at 3 mg/kg; assay type: functional; outline: as §3
Rattus norvegicus [28] = assay: In vivo percent reduction on LDL+VLDL of the normal rat at 0.3 mg/kg; assay type: functional; outline: as §3
Rattus norvegicus [29] = assay: In vivo percent reduction on TG of the normal rat at 0.3 mg/kg; assay type: functional; outline: as §3
Rattus norvegicus [30] = assay: In vivo percent reduction on TG of the rat at 3 mg/kg after 5 days; assay type: functional; outline: as §3
Rattus norvegicus [31] = assay: In vivo percent reduction on FFA of the normal rat at 3 mg/kg; assay type: functional; outline: as §3
Rattus norvegicus [32] = assay: In vivo percent reduction on TG of the rat at 0.3 mg/kg after 5 days; assay type: functional; outline: as §3
Rattus norvegicus [33] = assay: In vivo percent reduction on LDL+VLDL of the rat at 0.3 mg/kg after 5 days; assay type: functional; outline: as §3
[34] = target: T3, Peroxisome proliferator-activated receptor delta (Homo sapiens); assay: In vitro effective concentration for agonist activity on human Peroxisome proliferator activated receptor delta-GAL4 chimeric receptor in transfected CHO-K1 cells; inactive; assay type: functional, cell-based; outline: as §2

Compound: CCC(Cc1ccc(OC)c(C(=O)NCc2cccc(C(F)(F)F)c2)c1)C(=O)O (configuration not stated)
- IA [1]: inactive
- EC50 [2]: 1.8 µM
- IA [3]: inactive

Compound: CCC(Cc1ccc(OC)c(C(=O)NCc2ccccc2)c1)C(=O)O (configuration not stated)
- EC50 [2]: 2.3 µM
- EC50 [4]: 10 µM
- IA [3]: inactive

Compound: CCC(Cc1ccc(OC)c(C(=O)CCc2ccc(C(F)(F)F)cc2)c1)C(=O)O (configuration not stated)
- IA [3]: inactive

Compound: COc1ccc(CC(=O)O)cc1C(=O)NCc1ccc(C(F)(F)F)cc1
- IA [1]: inactive
- IA [8]: inactive
- IA [9]: inactive

Compound: CCSC(Cc1ccc(OC)c(C(=O)NCc2ccc(C(F)(F)F)cc2)c1)C(=O)O (configuration not stated)
- EC50 [5]: 3 µM
- EC50 [2]: 1.6 µM
- EC50 [4]: 2.8 µM

Compound: CC[C@@H](Cc1ccc(OC)c(C(=O)NCc2ccc(C(F)(F)F)cc2)c1)C(=O)O
- Reduction (Rattus norvegicus [10]): 56%
- Reduction (Rattus norvegicus [11]): 26%
- Reduction (Rattus norvegicus [12]): 11%
- Reduction (Rattus norvegicus [13]): 28%
- Reduction (Rattus norvegicus [14]): 29%
- Reduction (Rattus norvegicus [15]): 22%
- Reduction (Rattus norvegicus [16]): 60%
- Reduction (Rattus norvegicus [17]): 58%
- Reduction (Rattus norvegicus [18]): 12%
- Reduction (Rattus norvegicus [19]): 26%
- Reduction (Rattus norvegicus [20]): 69%
- Reduction (Rattus norvegicus [21]): 58%
- Reduction (Rattus norvegicus [22]): 35%
- Reduction (Rattus norvegicus [23]): 32%
- Reduction (Rattus norvegicus [24]): 72%
- Reduction (Rattus norvegicus [25]): 19%
- Reduction (Rattus norvegicus [26]): 33%
- Reduction (Rattus norvegicus [27]): 56%
- Reduction (Rattus norvegicus [28]): 46%
- Reduction (Rattus norvegicus [29]): -1%
- Reduction (Rattus norvegicus [30]): 25%
- Reduction (Rattus norvegicus [31]): 27%
- Reduction (Rattus norvegicus [32]): 15%
- Reduction (Rattus norvegicus [33]): 29%

Compound: CCC(Cc1ccc(OC)c(C(=O)NCc2ccc(Cl)cc2)c1)C(=O)O (configuration not stated)
- IA [1]: inactive
- EC50 [2]: 3 µM
- IA [34]: inactive

Now from value to molecule, other results behind:

- EC50 [5]: 3 µM
- EC50 [2]: 0.09 µM
- EC50 [4]: 2.4 µM
Compound: CCC(Cc1ccc(OC)c(C(=O)NCc2ccc(Oc3ccccc3)cc2)c1)C(=O)O (configuration not stated)

- IA [6]: inactive
Compound: COc1ccc(CC2SC(=O)NC2=O)cc1C(=O)NCc1ccc(C(F)(F)F)cc1 (configuration not stated)

- EC50 [5]: 0.9 µM
- IA [1]: inactive
- EC50 [2]: 0.043 µM
Compound: CCC(Cc1ccc(OC)c(C(=O)NCc2ccc(OC(F)(F)F)cc2)c1)C(=O)O (configuration not stated)

- EC50 [2]: 5.6 µM
- IA [7]: inactive
- EC50 [4]: 5.4 µM
Compound: CCC(Cc1ccc(OC)c(C(=O)NCc2ccc(CCc3ccccc3)cc2)c1)C(=O)O (configuration not stated)

- IA [34]: inactive
Compound: CCCCC(Cc1ccc(OC)c(C(=O)NCc2ccc(C(F)(F)F)cc2)c1)C(=O)O (configuration not stated)

- EC50 [2]: 0.4 µM
- IA [7]: inactive
- EC50 [4]: 6.2 µM
Compound: CCC(Cc1ccc(OC)c(C(=O)NCc2cccc(Oc3ccccc3)c2)c1)C(=O)O (configuration not stated)

- EC50 [5]: 6.6 µM
- IA [1]: inactive
- EC50 [2]: 1.2 µM
Compound: CCC(Cc1ccc(OC)c(C(=O)NCc2ccc(OC)cc2)c1)C(=O)O (configuration not stated)

- EC50 [5]: > 143 µM
Compound: CC(C)(Oc1ccc(CCNC(=O)c2ccc(Cl)cc2)cc1)C(=O)O [BEZAFIBRATE]
- Reduction (Rattus norvegicus [10]): 41%
- Reduction (Rattus norvegicus [16]): 22%
- Reduction (Rattus norvegicus [20]): 46%
- Reduction (Rattus norvegicus [22]): 27%
